The subject of experiment [1] is Canis familiaris. Briefly: Antiemetic activity was evaluated in vivo by the suppression of apomorphine-induced emesis in dogs at oral dose of 1.0 mg/kg. In kind it is functional, Canis lupus familiaris.
The test system of experiment [2] is Rattus norvegicus. The experiment can be described thus: Compound was tested for its effect on the gastric emptying rate of phenol red semisolid meal through the stomach at oral dose of 3.0 mg/kg in rats. It counts as functional. The gist of the method:
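Rats dosed orally at 3.0 mg/kg, with a 0.5% tragacanth control group. Gastric emptying of a phenol red semisolid meal was measured and expressed as percentage enhancement relative to the control group mean. Significance was tested against control.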

Experiment [3] deals with Canis familiaris. The experiment can be described thus: Tested in vivo for effective dose required for suppression of apomorphine-induced emesis in dog […]. To be noted: Canis lupus familiaris. In kind it is functional.

For the compound `CCN1CCCCC(NC(=O)c2cc3nnn(CC4CC4)c3cc2OC)C1` (stereo unspecified), in experiment [1], the Antiemetic activity is given as 74%. The Gastric emptying in experiment [2] was 34%.

`CCN1CCCCC(NC(=O)c2cc3nnn(C)c3cc2OC)C1` (stereo unspecified) returned an Antiemetic activity in experiment [1] of 77%. In addition, the Gastric emptying in experiment [2] is 49%.

Consider `CCN1CCCCCCCC(NC(=O)c2cc3[nH]nnc3cc2OC)C1` (stereo unspecified), for which, in experiment [1], the Antiemetic activity is 22%. This compound also displayed a Gastric emptying in experiment [2] of 31%.

For `CCOc1cc2[nH]nnc2cc1C(=O)NC1CCCCN(CC)C1` (stereo unspecified), the Antiemetic activity in experiment [1] is on record as 15%. In experiment [2], this compound returned a Gastric emptying of 18%.

As for `CCN1CCCC(NC(=O)c2cc3[nH]nnc3cc2OC)C1` (stereo unspecified), in experiment [1], the Antiemetic activity is reported as 31%.

The term ED50 denotes the dose that gives a 50% effect, or the effect in half of the subjects. Low readings indicate an effect at a small dose, high ones a need for a large dose. In experiment [3], `CCN1CCCCCC(NC(=O)c2cc3[nH]nnc3cc2OC)C1` (stereo unspecified) displayed an ED50 of 0.19 mg/kg. The compound also displayed an Antiemetic activity in experiment [1] of 100%. The compound further had a Gastric emptying in experiment [2] of 21%.

`CCN(CC)CCNC(=O)c1cc(Cl)c(N)cc1OC` [METOCLOPRAMIDE]: in experiment [3], it took a dose of 0.45 mg/kg to reach the 50% effect level (ED50). Besides, the Antiemetic activity in experiment [1] was 86%. In experiment [2], this compound came in with a Gastric emptying of 39%.

The compound `CCCN1CCCCC(NC(=O)c2cc3[nH]nnc3cc2OC)C1` (stereo unspecified) came in with an Antiemetic activity in experiment [1] of 63%. Besides, the Gastric emptying in experiment [2] was found to be 17%.

In turn, `CCN1CCCCC(NC(=O)c2ccc3[nH]nnc3c2OC)C1` (stereo unspecified) came in with an Antiemetic activity in experiment [1] of 50%. For the same compound, the Gastric emptying in experiment [2] stood at 11%.

In experiment [1], `CCN1CCCCC(NC(=O)c2cc3nnn(C(C)C)c3cc2OC)C1` (stereo unspecified) had an Antiemetic activity of 94%. This compound also displayed a Gastric emptying in experiment [2] of 16%.

As to `CCN1CCCCCCC(NC(=O)c2cc3[nH]nnc3cc2OC)C1` (stereo unspecified), the 50% effective dose (ED50) in experiment [3] stood at 0.1 mg/kg. In experiment [1], this compound gave an Antiemetic activity of 100%. In experiment [2], this compound displayed a Gastric emptying of 46%.

Compound `CCN1CCCCC(NC(=O)c2cc3nnn(CC)c3cc2OC)C1` (stereo unspecified) showed an Antiemetic activity in experiment [1] of 89%. In experiment [2], this compound showed a Gastric emptying of 31%.

In the case of `COc1cc2[nH]nnc2cc1C(=O)NC1CCCCN(C)C1` (stereo unspecified), in experiment [1], the Antiemetic activity is recorded as 46%. The same compound gave a Gastric emptying in experiment [2] of 20%.

`CCOc1cc(N)c(Cl)cc1C(=O)NCC1CN(Cc2ccc(F)cc2)CCO1` (stereo unspecified) [MOSAPRIDE]: in experiment [3], the median effective dose (ED50) is above 10 mg/kg. In experiment [1], the Antiemetic activity was 8%. In experiment [2], this compound gave a Gastric emptying of 70%.

In experiment [1], `CCCn1nnc2cc(C(=O)NC3CCCCN(CC)C3)c(OC)cc21` (stereo unspecified) registered an Antiemetic activity of 89%. Further, in experiment [2], the Gastric emptying was 29%.

With `CCN1CCCCC(NC(=O)c2cc3[nH]nnc3cc2OC)C1` (stereo unspecified), the 50% effective dose (ED50) in experiment [3] amounted to 0.08 mg/kg. The compound also registered an Antiemetic activity in experiment [1] of 100%. The Gastric emptying in experiment [2] was 28%.

As to `COc1cc2[nH]nnc2cc1C(=O)NC1CCCCN(C(C)C)C1` (stereo unspecified), in experiment [1], the Antiemetic activity stood at 15%. The Gastric emptying in experiment [2] is listed as 31%.

Take `O=c1[nH]c2ccccc2n1CCCN1CCC(n2c(=O)[nH]c3cc(Cl)ccc32)CC1` [DOMPERIDONE]: the median effective dose (ED50) in experiment [3] was 0.02 mg/kg. Also, the Antiemetic activity in experiment [1] was 100%. The Gastric emptying in experiment [2] was 0%.

Values taken from ChEMBL document CHEMBL1131514, “A novel series of 6-methoxy-1H-benzotriazole-5-carboxamide derivatives with dual antiemetic and gastroprokinetic activities” (1998).
